# Assay results from ChEMBL document CHEMBL3421560, “Search for factors affecting antibacterial activity and toxicity of 1,2,4-triazole-ciprofloxacin hybrids” (Eur J Med Chem, 2015).
# Assays:
# Bacillus subtilis = assay: Antimicrobial activity against Bacillus subtilis […] after 18 hrs by broth microdilution method; type: functional
# Proteus mirabilis = assay: Antimicrobial activity against Proteus mirabilis ATCC 12453 after 18 hrs by broth microdilution method; type: functional; conditions: ATCC 12453, 18 h
# Staphylococcus aureus [1] = assay: Ratio of MBC for methicillin-susceptible Staphylococcus aureus ATCC 25923 to MIC for methicillin-susceptible Staphylococcus aureus ATCC 25923; type: functional
# In short: (§1)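 MBC taken as lowest concentration giving >99.9% CFU reduction of the initial inoculum; value is MBC divided by MIC for the same strain.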
# Pseudomonas aeruginosa = assay: Antimicrobial activity against Pseudomonas aeruginosa ATCC 9027 after 18 hrs by broth microdilution method; type: functional; conditions: ATCC 9027, 18 h
# Micrococcus luteus = assay: Antimicrobial activity against Micrococcus luteus ATCC 10240 after 18 hrs by broth microdilution method; type: functional; conditions: ATCC 10240, 18 h
# Staphylococcus aureus [2] = assay: Ratio of MBC for Staphylococcus aureus Microbank 14001 to MIC for Staphylococcus aureus Microbank 14001; type: functional; in short: as §1
# Staphylococcus aureus [3] = assay: Ratio of MBC for methicillin-susceptible Staphylococcus aureus ATCC 6538 to MIC for methicillin-susceptible Staphylococcus aureus ATCC 6538; type: functional; in short: as §1
# Staphylococcus aureus [4] = assay: Antimicrobial activity against methicillin-susceptible Staphylococcus aureus ATCC 6538 after 18 hrs by broth microdilution method; type: functional; conditions: ATCC 6538, 18 h
# Staphylococcus aureus [5] = assay: Antimicrobial activity against methicillin-susceptible Staphylococcus aureus ATCC 25923 after 18 hrs by broth microdilution method; type: functional; conditions: ATCC 25923, 18 h
# Bacillus cereus = assay: Antimicrobial activity against Bacillus cereus ATCC 10876 after 18 hrs by broth microdilution method; type: functional; conditions: ATCC 10876, 18 h
# Escherichia coli = assay: Antimicrobial activity against Escherichia coli ATCC 25922 after 18 hrs by broth microdilution method; type: functional; conditions: ATCC 25922, 18 h
# [6] = tested on: Staphylococcus epidermidis; assay: Antimicrobial activity against Staphylococcus epidermidis ATCC 12228 after 18 hrs by broth microdilution method; type: functional; conditions: ATCC 12228, 18 h
# Klebsiella pneumoniae = assay: Antimicrobial activity against Klebsiella pneumoniae ATCC 13883 after 18 hrs by broth microdilution method; type: functional; conditions: ATCC 13883, 18 h
# Staphylococcus aureus [7] = assay: Antimicrobial activity against Staphylococcus aureus Microbank 14001 after 18 hrs by broth microdilution method; type: functional; conditions: Microbank 14001, 18 h
# HEK293 = assay: Cytotoxicity against HEK293 cells after 72 hrs by MTT assay; type: cell-based; conditions: Homo sapiens, HEK293, 48 h; in the assay text read “48 hrs” for “72 hrs”
# In short: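 HEK-293 (ATCC CRL-1573) in MEM with 10% FBS plus penicillin/streptomycin, seeded 3 x 10^5 cells/well, 24 h at 37 °C, 5% CO2. Treated with compounds diluted from 50 mg/mL DMSO stock into medium with 2% FBS for 48 h. Viability by MTT formazan readout; EC50 relative to control cells, mean ± SD of three independent experiments.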
Structure (SMILES),MIC (Bacillus subtilis) [µM],MIC (Proteus mirabilis) [µM],MIC (Pseudomonas aeruginosa) [µM],MIC (Micrococcus luteus) [µM],MIC (Staphylococcus aureus [4]) [µM],MIC (Staphylococcus aureus [5]) [µM],MIC (Bacillus cereus) [µM],MIC (Escherichia coli) [µM],MIC [6] [µM],MIC (Klebsiella pneumoniae) [µM],MIC (Staphylococcus aureus [7]) [µM],Ratio (Staphylococcus aureus [1]),Ratio (Staphylococcus aureus [2]),Ratio (Staphylococcus aureus [3]),EC50 (HEK293) [µM]
COc1ccc(-n2c(-c3ccccc3O)nn(CN3CCN(c4cc5c(cc4F)c(=O)c(C(=O)O)cn5C4CC4)CC3)c2=S)cc1,0.093,0.047,0.76,1.52,0.37,0.76,0.37,0.011,0.093,0.047,0.18,<=4,<=4,<=4,–
O=C(O)c1cn(C2CC2)c2cc(N3CCN(Cn4nc(-c5ccccc5O)n(-c5ccc(F)cc5)c4=S)CC3)c(F)cc2c1=O,0.19,0.024,0.095,3.09,0.38,1.55,0.19,0.011,0.38,0.048,0.19,<=4,<=4,<=4,–
O=C(O)c1cn(C2CC2)c2cc(N3CCN(Cn4nc(-c5ccc(O)cc5)n(-c5ccc(Cl)cc5)c4=S)CC3)c(F)cc2c1=O,0.046,0.012,0.18,1.51,0.37,0.76,0.18,0.011,0.18,0.093,0.093,<=4,<=4,<=4,–
CN[C@H](CC(C)C)C(=O)N[C@H]1C(=O)N[C@@H](CC(N)=O)C(=O)N[C@H]2C(=O)N[C@H]3C(=O)N[C@H](C(=O)N[C@H](C(=O)O)c4cc(O)cc(O)c4-c4cc3ccc4O)[C@H](O)c3ccc(c(Cl)c3)Oc3cc2cc(c3O[C@@H]2O[C@H](CO)[C@@H](O)[C@H](O)[C@H]2O[C@H]2C[C@](C)(N)[C@H](O)[C@H](C)O2)Oc2ccc(cc2Cl)[C@H]1O [VANCOMYCIN],–,–,–,–,–,–,–,–,–,–,0.68,–,–,–,–

# Further compounds by falling MIC (Bacillus subtilis), results first:
MIC (Bacillus subtilis) [µM],MIC (Proteus mirabilis) [µM],MIC (Pseudomonas aeruginosa) [µM],MIC (Micrococcus luteus) [µM],MIC (Staphylococcus aureus [4]) [µM],MIC (Staphylococcus aureus [5]) [µM],MIC (Bacillus cereus) [µM],MIC (Escherichia coli) [µM],MIC [6] [µM],MIC (Klebsiella pneumoniae) [µM],MIC (Staphylococcus aureus [7]) [µM],Structure (SMILES),Ratio (Staphylococcus aureus [1]),Ratio (Staphylococcus aureus [2]),Ratio (Staphylococcus aureus [3]),EC50 (HEK293) [µM]
0.78,0.024,0.38,6.24,1.56,3.11,0.19,0.048,0.19,0.19,1.56,O=C(O)c1cn(C2CC2)c2cc(N3CCN(Cn4nc(-c5ccc(O)cc5)n(Cc5ccccc5)c4=S)CC3)c(F)cc2c1=O,<=4,<=4,<=4,–
0.18,0.091,0.36,5.95,0.75,2.97,0.091,0.046,1.49,0.091,0.75,COc1ccc(Cn2c(-c3ccc(O)cc3)nn(CN3CCN(c4cc5c(cc4F)c(=O)c(C(=O)O)cn5C4CC4)CC3)c2=S)cc1,<=4,<=4,<=4,–
0.098,0.024,0.19,1.6,0.39,0.8,0.19,0.012,0.19,0.049,0.39,O=C(O)c1cn(C2CC2)c2cc(N3CCN(Cn4nc(-c5cccc(O)c5)n(-c5ccccc5)c4=S)CC3)c(F)cc2c1=O,<=4,<=4,<=4,140
0.093,0.011,0.37,1.51,0.18,0.76,0.18,0.011,0.18,0.023,0.093,O=C(O)c1cn(C2CC2)c2cc(N3CCN(Cn4nc(-c5ccccc5O)n(-c5ccc(Cl)cc5)c4=S)CC3)c(F)cc2c1=O,<=4,<=4,<=4,–
0.024,0.049,0.2,1.6,0.39,1.6,0.098,0.024,0.098,0.049,0.39,O=C(O)c1cn(C2CC2)c2cc(N3CCN(Cn4nc(-c5ccc(O)cc5)n(-c5ccccc5)c4=S)CC3)c(F)cc2c1=O,<=4,<=4,<=4,–
